Usually Km stands for the concentration of substrate that gives half-maximal velocity. In general, Vmax refers to the rate approached at saturating substrate.

SMILES strings stand for the structures.

For one compound, Km, Vmax and Ratio results are on record in ChEMBL document CHEMBL1126990, “Design and synthesis of 18F-labeled neurotoxic analogs of MPTP” (J Med Chem, 1993).

Common to all, as to assay type: ADME
A short description of series [1]: separate experiments, n=5). The gist of the method:
(§1)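 Rat liver MAO (crude P2 mitochondrial fraction from adult male Wistar rats, in pH 7.4 phosphate buffer) incubated with substrate at 30 μM to 5 mM; colorimetric detection of H2O2 formed. Blanks contained 0.1 mM pargyline. Vmax and Km from linear regression of Lineweaver-Burk plots; means ± SE of n separate experiments; ANOVA with post-hoc Scheffe test.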

A further series is filed under the species Rattus norvegicus. The experiment in a line: Maximal rate (Vmax) for oxidation by rat liver MAO (results are means of number of separate experiments, n=5). An outline of the steps: as §1
Series [2] in a line: Ratio between Vmax and Km. An outline of the steps:
as §1

With `CN1CC=C(c2ccccc2)CC1`, in series [1], the Km was 90 µM. The Vmax in the series filed under Rattus norvegicus was 218 nM hr-1 (mg of protein)-1. Besides, the Ratio in series [2] was determined as 2.42.
